pIC50: −log10 of the molar value. Activity calls are given as the source filed them. The calls are words filed in the database; no cut-off is given here.
Assays:
[1] = target: T1, Thioredoxin reductase 1, cytoplasmic (Rattus norvegicus, UniProt O89049); experiment: Inhibition of […] thioredoxin reductase after 30 mins by DTNB reduction assay; settings: read-out: IC50
T1 sequence (O89049 whole entry): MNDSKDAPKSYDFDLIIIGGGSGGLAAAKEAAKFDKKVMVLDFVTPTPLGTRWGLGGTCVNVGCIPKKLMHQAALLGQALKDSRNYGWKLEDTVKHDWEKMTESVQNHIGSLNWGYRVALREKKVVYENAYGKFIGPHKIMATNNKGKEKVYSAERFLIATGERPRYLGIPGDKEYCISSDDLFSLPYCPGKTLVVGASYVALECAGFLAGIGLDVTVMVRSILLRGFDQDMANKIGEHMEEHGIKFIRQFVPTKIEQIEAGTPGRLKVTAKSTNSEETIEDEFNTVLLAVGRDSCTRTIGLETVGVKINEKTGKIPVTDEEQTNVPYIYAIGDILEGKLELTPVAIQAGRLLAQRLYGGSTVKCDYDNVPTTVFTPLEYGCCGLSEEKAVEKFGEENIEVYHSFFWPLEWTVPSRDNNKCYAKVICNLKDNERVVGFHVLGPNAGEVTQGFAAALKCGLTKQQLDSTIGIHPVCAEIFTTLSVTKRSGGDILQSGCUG
Summary of the method: (§1)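 Rat liver TrxR at 2.1 units/ml preincubated with a range of test concentrations and 200 µM NADPH in 50 mM Tris-HCl, 1 mM EDTA, pH 7.5, at room temperature for 30 or 60 min. Equal volume of buffer with 5 mM DTNB and 200 µM NADPH then added. A412 followed over 2 min. Activity as % of vehicle Vmax; IC50 from log concentration plot.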

[2] = target: T2, Dihydrofolate reductase (Homo sapiens) (UniProt P00374); experiment: Inhibition of DHFR in human HCT116 cell lysate assessed as reduction in conversion of DHF to THF at 40 to 70 uM after 16 hrs
T2 sequence (whole entry): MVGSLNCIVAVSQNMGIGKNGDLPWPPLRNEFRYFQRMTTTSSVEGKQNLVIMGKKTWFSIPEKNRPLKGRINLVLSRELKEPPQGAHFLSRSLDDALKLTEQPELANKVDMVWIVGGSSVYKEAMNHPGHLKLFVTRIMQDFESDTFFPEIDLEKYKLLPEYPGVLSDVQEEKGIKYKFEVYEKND
Summary of the method: (§2)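 HCT116 cells treated 16 h at 0.001 to 1 µM or 40 to 70 µM, then lysed. 400 µg lysate protein in PBS with 50 µM DHF and 200 µM NADPH, with matching controls containing 1 µM methotrexate. A340 decrease followed over 15 min at room temperature. MTX-sensitive rate given as % of DMSO-treated cells. Mean of three independent experiments.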

[3] = target: T1, Thioredoxin reductase 1, cytoplasmic; experiment: Inhibition of […] thioredoxin reductase after 60 mins by DTNB reduction assay; settings: read-out: IC50; summary of the method: as §1
[4] = target: T3, Thioredoxin reductase 1, cytoplasmic (Homo sapiens) (UniProt Q16881); experiment: Inhibition of thioredoxin reductase in human HCT116 cell lysate using thioredoxin as substrate after 16 hrs by end point insulin assay method
T3 sequence (whole entry): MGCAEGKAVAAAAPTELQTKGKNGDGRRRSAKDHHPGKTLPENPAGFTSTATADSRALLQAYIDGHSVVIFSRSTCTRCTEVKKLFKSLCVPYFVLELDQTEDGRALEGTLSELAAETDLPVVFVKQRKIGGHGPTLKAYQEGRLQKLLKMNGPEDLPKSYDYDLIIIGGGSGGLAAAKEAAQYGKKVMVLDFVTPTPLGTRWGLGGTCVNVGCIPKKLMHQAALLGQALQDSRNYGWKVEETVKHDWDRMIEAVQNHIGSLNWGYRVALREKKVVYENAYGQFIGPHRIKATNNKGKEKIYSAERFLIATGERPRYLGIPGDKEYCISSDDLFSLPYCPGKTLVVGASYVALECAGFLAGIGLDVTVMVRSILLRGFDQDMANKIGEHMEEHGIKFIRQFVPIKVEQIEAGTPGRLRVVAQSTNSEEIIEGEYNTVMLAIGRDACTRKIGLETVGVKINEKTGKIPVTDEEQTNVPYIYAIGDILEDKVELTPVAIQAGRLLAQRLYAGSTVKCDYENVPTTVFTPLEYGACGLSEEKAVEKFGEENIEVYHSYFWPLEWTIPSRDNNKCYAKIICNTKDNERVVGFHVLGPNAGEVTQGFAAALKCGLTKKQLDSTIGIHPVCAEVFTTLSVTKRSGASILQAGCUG
Summary of the method: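 HCT116 cells treated 16 h at 0.001 to 1 µM or 40 to 70 µM, then lysed. Stopped with 1 mM DTNB and 240 µM NADPH in 6 M guanidine HCl and Tris pH 8.0, read at A412. Given as % of DMSO-treated cells. Mean of three experiments.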

[5] = target: T2, Dihydrofolate reductase (Homo sapiens); experiment: Inhibition of DHFR in human HCT116 cell lysate assessed as reduction in conversion of DHF to THF after 16 hrs; summary of the method: as §2
MCF7 = experiment: Antiproliferative activity against human MCF7 cells after 72 hrs by MTT assay; format: functional; settings: MCF7, 72 h
Summary of the method: (§3)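 Cells kept in RPMI 1640 with 10% FBS, penicillin and streptomycin at 37°C and 5% CO2. Seeded at 1.0 x 10^4/well and left to adhere overnight. Serial dilutions made in medium from DMSO stocks. MTT at 400 µg/ml final for 4 h, read at T0 and after 72 h. Formazan dissolved in DMSO:glycine pH 10.5, A550. GI50 and LC50 interpolated from absorbance versus log concentration.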

[6] = target: T3, Thioredoxin reductase 1, cytoplasmic (Homo sapiens); experiment: Inhibition of thioredoxin reductase in human HCT116 cell lysate using thioredoxin as substrate at 0.001 to 1 uM after 16 hrs by end point insulin assay method
Dihydrofolate reductase = target: T4, Dihydrofolate reductase (Homo sapiens, UniProt P00374); experiment: Inhibition of recombinant human DHFR assessed as reduction in conversion of DHF to THF measured every 30 secs for 6 mins by UV-Vis spectrophotometric method
T4 sequence (P00374 whole entry): T2 sequence (whole entry)

HCT-116 [7] = experiment: Antiproliferative activity against human HCT116 cells after 72 hrs by MTT assay; format: functional; settings: HCT-116, 72 h; for CC50: read-out: LC50 (the source's name); summary of the method: as §3
HCT-116 [8] = experiment: Effect on thioredoxin reductase protein levels in human HCT116 cell lysate at 40 to 70 uM after 16 hrs by Western blot analysis; format: cell-based; settings: hct-116, 16 h
Summary of the method: (§4)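 HCT116 plated at 1.5 x 10^6 per 100 mm plate, grown 48 h, then treated 16 h at 40 to 70 µM. Adherent and floating cells pooled and lysed in Triton X-100 buffer with protease inhibitors. Lysates cleared and protein measured by Bradford. Equal protein run on SDS-PAGE and blotted. DHFR or TrxR detected by ECL, β-actin antibody also used. Three independent experiments.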

HCT-116 [9] = experiment: Upregulation of DHFR protein levels in human HCT116 cell lysate at 40 to 70 uM after 16 hrs by Western blot analysis; format: functional, cell-based; summary of the method: as §4

SMILES | pIC50 [1] | inhibition [2] | pIC50 [3] | inhibition [4] | inhibition [5] | GI50 (MCF7) [µM] | LC50 (concentration killing 50% of cells present at T0) (MCF7) [µM] | inhibition [6] | pIC50 (Dihydrofolate reductase) | GI50 (HCT-116 [7]) [µM] | CC50 (HCT-116 [7]) [µM] | Activity (HCT-116 [8]) | Activity (HCT-116 [9])
CC1(C)N=C(N)N=C(N)N1OCCCOc1cccc(C(=O)/C=C/c2ccccc2)c1 | 4.97 | Active | 5.09 | Dose-dependent effect | Dose-dependent effect | 0.076 | 20.2 | inactive | 8.05 | 0.011 | 42.7 | – | –
CC1(C)N=C(N)N=C(N)N1OCCCOc1cccc(C(=O)CCc2ccccc2)c1 | – | – | – | – | – | 0.036 | 25.9 | – | 8.41 | 0.01 | 34.2 | – | –
CC1(C)N=C(N)N=C(N)N1OCCOc1ccc(C(=O)/C=C/c2ccccc2)cc1 | 4.36 | – | 4.69 | – | – | 0.584 | 40.1 | – | 7.85 | 0.572 | 50.1 | – | –
Cl.NC1=NC2(CCCC2)N(OCCCCOc2cccc(C(=O)/C=C/c3ccccc3)c2)C(N)=N1 | 5.04 | Active | 5.23 | Dose-dependent effect | Dose-dependent effect | 0.127 | 9.7 | inactive | 8.59 | 0.116 | 13.5 | Non-Toxic | Active
CC1(C)N=C(N)N=C(N)N1OCCOc1cccc(C(=O)/C=C/c2ccccc2)c1 | 4.97 | – | 5.16 | – | – | 0.719 | 40.7 | – | 7.45 | 0.17 | 49.9 | – | –
CC1(C)N=C(N)N=C(N)N1OCCCCOc1cccc(C(=O)/C=C/c2ccccc2)c1 | 4.95 | Active | 5.17 | Dose-dependent effect | Dose-dependent effect | 0.122 | 11.3 | inactive | 8.38 | 0.051 | 30.3 | – | –
CC1(C)N=C(N)N=C(N)N1OCCCCOc1ccc(/C=C/C(=O)c2ccccc2)cc1 | 4.50 | – | 4.68 | – | – | 0.141 | 14.8 | – | 8.40 | 0.026 | 42.9 | – | –
CC1(C)N=C(N)N=C(N)N1OCCCOc1ccc(C(=O)/C=C/c2ccccc2)cc1 | 4.31 | – | 4.49 | – | – | 0.085 | 34 | – | 8.04 | 0.016 | 55.2 | – | –
CC1(C)N=C(N)N=C(N)N1OCCOc1ccc(/C=C/C(=O)c2ccccc2)cc1 | 4.53 | – | 4.68 | – | – | 0.512 | 47.7 | – | 7.27 | 0.706 | 81.9 | – | –
